Assay results as given in article PMC2583325 (Insect biochemistry and molecular biology, 2008).

How the values were obtained:
[1] = target: T1, TSGP4 (Ornithodoros kalahariensis, UniProt Q8I9T9); test: isothermal titration calorimetry; assay type: binding
T1 sequence (Q8I9T9 21-176): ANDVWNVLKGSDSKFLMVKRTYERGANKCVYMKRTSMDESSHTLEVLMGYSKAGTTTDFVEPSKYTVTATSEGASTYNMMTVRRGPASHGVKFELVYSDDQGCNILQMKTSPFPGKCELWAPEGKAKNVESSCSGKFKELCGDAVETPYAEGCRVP
Method in brief: (§1)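 Recombinantly expressed tick salivary lipocalin, checked for quality, in isothermal titration calorimetry on a VP-ITC instrument. Protein at 2 µM titrated against 20 µM lipid-derived ligand (fatty acid, leukotrienes, thromboxane analogues, prostaglandin, PAF) unless otherwise indicated. Stoichiometry (N), KD, ΔH and TΔS fitted per titration; S.E.M. is deviation of the data from the fit.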

[2] = target: T2, AM-33 (Argas monolakensis, UniProt Q09JW0); test: isothermal titration calorimetry; assay type: binding
T2 sequence (Q09JW0 19-179): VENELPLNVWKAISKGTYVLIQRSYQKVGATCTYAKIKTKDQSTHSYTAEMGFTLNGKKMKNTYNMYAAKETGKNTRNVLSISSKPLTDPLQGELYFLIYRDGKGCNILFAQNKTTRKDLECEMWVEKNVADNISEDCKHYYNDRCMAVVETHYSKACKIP
Method in brief: as §1

SMILES | Kd [1] | Kd [2]
CCCCC/C=C\C\C=C/C=C/C=C/[C@@H](SC[C@H](N)C(=O)NCC(=O)O)[C@@H](O)CCCC(=O)O [LTD4] | ≤ 2 nM | ≤ 2 nM
CCCCC/C=C\C\C=C/C=C/C=C/[C@@H](SC[C@H](N)C(=O)O)[C@@H](O)CCCC(=O)O [LTE4] | 10.8 ± 2 nM | 68 ± 6.6 nM
CCCCC/C=C\C[C@@H](O)/C=C/C=C/C=C\[C@@H](O)CCCC(=O)O [LTB4] | 1000 ± 476 nM | 587 ± 286 nM
CCCCC/C=C\C\C=C/C=C/C=C/[C@@H](SC[C@H](NC(=O)CC[C@H](N)C(=O)O)C(=O)NCC(=O)O)[C@@H](O)CCCC(=O)O [LTC4] | ≤ 2 nM | 2.2 ± 0.4 nM
CCCCC/C=C\C/C=C\C/C=C\C/C=C\CCCC(=O)O [Arachidonic acid] | 155 ± 43 nM | 613 ± 198 nM
